According to ChEMBL document CHEMBL3124781, “Heat shock protein 70 inhibitors. 1. 2,5'-thiodipyrimidine and 5-(phenylthio)pyrimidine acrylamides as irreversible binders to an allosteric site on heat shock protein 70” (J Med Chem, 2014):
Active and inactive are the calls of the source. No cut-off for these calls is given here.

Experiments:
[1] = Growth inhibition of human SKBR3 cells after 72 hrs by Alamar Blue assay; assay type: functional, cell-based; conditions: SK-BR-3, 72 h
Summary of the method: (§1)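 Cells plated 8000/well (SKBr3, adherent) or 20000/well (Kasumi-1, suspension) and left 24 h at 37 °C. Compound added in triplicate for 72 h. Alamar Blue (50 μM) added; fluorescence (ex 530/em 580 nm) read 6 h later.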

[2] = Inhibition of Hsp70 in human SKBR3 cells assessed as HER2 protein degradation by Western blotting analysis; assay type: cell-based; conditions: SK-BR-3
Summary of the method: (§2)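 SKBr3 cells at 60–70% confluence treated with compound or DMSO for the indicated times. Lysed in 50 mM Tris pH 7.4, 150 mM NaCl, 1% NP-40. 10–50 μg protein (BCA) resolved by SDS–PAGE and immunoblotted for HER2, Raf-1, or the PARP p85 fragment, with β-actin as loading control.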

[3] = Inhibition of Hsp70 in human SKBR3 cells assessed as RAF1 protein degradation by Western blotting analysis; assay type: cell-based; conditions: SK-BR-3; summary of the method: as §2
MOLM-13 = assay: Induction of apoptosis in human MOLM13 assessed as caspase 3/7 activation using Z-DEVD-R110 as substrate pretreated for 16 hrs followed by substrate addition by fluorescence-based assay; assay type: functional, cell-based
Summary of the method: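 MOLM-13 cells (30000/well, RPMI) rested up to 24 h at 37 °C, 5% CO2. Treated 16 h with compound or DMSO, in triplicate. Then buffer added containing 10 mM HEPES pH 7.5, 2 mM EDTA, 0.1% CHAPS and 25 μM Z-DEVD-R110. Fluorescence read once stable; % increase in apoptotic cells calculated versus control.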

SK-BR-3 [4] = assay: Induction of apoptosis in human SKBR3 cells assessed as PARP cleavage by Western blotting analysis; assay type: functional, cell-based; summary of the method: as §2
[5] = target: Heat shock protein HSP 90-beta (Homo sapiens, UniProt P08238); assay: Displacement of GM-cy3B from Hsp90 in human SKBR3 cells after 24 hrs by fluorescence polarization assay; parameters: species or system SK-BR-3
Summary of the method: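 Final 6 nM GM-cy3B with 3 μg SKBr3 lysate protein; compound in triplicate; geldanamycin as positive control. Shaken 24 h at 4 °C, mP read. Concentration displacing 50% of bound tracer obtained by curve fitting.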

Kasumi 1 = assay: Growth inhibition of human Kasumi-1 cells expressing p-gp/MDR1 after 72 hrs by Alamar Blue assay; assay type: functional, cell-based; conditions: Kasumi 1, 72 h; summary of the method: as §1
[6] = (§3) Inhibition of Hsp70 in human SKBR3 cells assessed as inhibition of HOP complex formation after 24 hrs by Western blotting analysis; assay type: cell-based; conditions: SK-BR-3, 24 h
Summary of the method: (§4)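 SKBr3 cells treated 24 h at the indicated concentrations, then lysed (20 mM Tris pH 7.4, 25 mM NaCl, 0.1% NP-40, protease inhibitors). 500 μg protein immunoprecipitated overnight at 4 °C with anti-Hsp70 BB70 (normal IgG as negative control) and protein G beads. Beads washed five times; co-precipitated HOP detected by Western blot.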

SK-BR-3 [7] = assay: as §3; assay type: cell-based; summary of the method: as §4
[8] = Inhibition of His-tagged Escherichia coli DNAK assessed as inhibition of DNAJ complex formation
SK-BR-3 [9] = assay: Binding affinity to Hsp70 in human SKBR3 cells after 1 hr by […] in presence of N-(6-Amino-2-((4,6-dimethoxy-2-(4-methylpiperazin-1-yl)-pyrimidin-5-yl)thio)pyrimidin-4-yl)acrylamide; assay type: cell-based
Summary of the method: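 Cells pretreated 2 h with increasing concentrations of soluble competitor, then lysed (20 mM Tris pH 7.4, 25 mM NaCl, 0.1% NP-40). Extract (500 μg protein) incubated overnight with beads carrying biotinylated ligand (50 μM, loaded 1 h at 4 °C). Beads washed in high-salt buffer (1 M NaCl), run on SDS–PAGE, and silver stained.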

Heat shock protein HSP 90-beta, sequence (P08238 whole entry): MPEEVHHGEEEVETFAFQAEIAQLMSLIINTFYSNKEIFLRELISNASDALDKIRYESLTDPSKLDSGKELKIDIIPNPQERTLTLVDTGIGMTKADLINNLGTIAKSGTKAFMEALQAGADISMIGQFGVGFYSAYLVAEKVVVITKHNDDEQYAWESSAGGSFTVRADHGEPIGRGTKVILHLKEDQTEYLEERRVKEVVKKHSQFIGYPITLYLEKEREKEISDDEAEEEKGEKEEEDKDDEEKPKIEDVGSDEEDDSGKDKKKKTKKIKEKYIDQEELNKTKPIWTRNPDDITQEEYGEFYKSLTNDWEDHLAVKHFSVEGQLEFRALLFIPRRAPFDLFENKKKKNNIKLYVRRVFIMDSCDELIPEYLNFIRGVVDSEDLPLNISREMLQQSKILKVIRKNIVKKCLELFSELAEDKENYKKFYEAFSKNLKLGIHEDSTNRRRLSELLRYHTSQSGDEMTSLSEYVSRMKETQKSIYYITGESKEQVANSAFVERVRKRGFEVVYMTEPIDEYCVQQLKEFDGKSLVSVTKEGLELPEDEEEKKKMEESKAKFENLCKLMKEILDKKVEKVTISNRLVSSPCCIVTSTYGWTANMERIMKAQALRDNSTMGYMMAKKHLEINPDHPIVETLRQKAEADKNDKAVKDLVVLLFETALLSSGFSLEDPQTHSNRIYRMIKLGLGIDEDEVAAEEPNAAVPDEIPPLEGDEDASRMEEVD

| IC50 [2] | IC50 [3] | IC50 (MOLM-13) | IC50 (SK-BR-3 [4]) | IC50 [5] | IC50 [6] | IC50 [8] | Structure (SMILES) | IC50 [1] | IC50 (Kasumi 1) | inhibition (SK-BR-3 [7]) | Activity (SK-BR-3 [9]) |
| --- | --- | --- | --- | --- | --- | --- | --- | --- | --- | --- | --- |
| 4 µM | 5 µM | 6 µM | 5 µM | > 500 µM | – | – | C=CC(=O)Nc1ccnc(Sc2c(C)nc(N3CCN(C)CC3)nc2C)n1 | 1.8 µM | – | – | – |
| 2 µM | 3.1 µM | 4 µM | 10 µM | > 500 µM | – | – | C=CC(=O)Nc1cc(N)nc(Sc2c(OCC)nc(N3CCCCC3)nc2OCC)n1 | 7 µM | 4.5 µM | – | – |
| 2.5 µM | 7.5 µM | 16.2 µM | 5 µM | > 250 µM | – | – | C=CC(=O)Nc1cc(N)nc(Sc2c(OC)nc(N3CCCCC3)nc2OC)n1 | 9 µM | 17.1 µM | – | – |
| – | – | 7.2 µM | – | – | – | – | C=CC(=O)Nc1ccnc(Sc2c(OC)nc(N3CCOCC3)nc2OC)n1 | – | 2 µM | – | – |
| – | – | 12.4 µM | – | – | – | – | C=CC(=O)Nc1ccnc(Sc2c(OC)nc(N3CCCCC3)nc2OC)n1 | – | 3.15 µM | – | – |
| – | – | > 100 µM | – | – | – | – | C=CC(=O)Nc1ccnc(Sc2c(OC)nc(N3CC[N+](C)([O-])CC3)nc2OC)n1 | – | > 100 µM | – | – |
| – | – | 15.4 µM | – | – | – | – | C=CC(=O)Nc1ccnc(Sc2c(C)nc(N3CCOCC3)nc2C)n1 | – | 14.4 µM | – | – |
| – | – | 7.5 µM | – | – | – | – | C=CC(=O)Nc1ccnc(Sc2c(OC)nc(OC)nc2OC)n1 | – | – | – | – |
| 7.5 µM | 5 µM | 4 µM | 7.5 µM | > 500 µM | – | – | C=CC(=O)Nc1ccnc(Sc2c(OC)nc(N3CCN(C)CC3)nc2OC)n1 | 1.2 µM | 1.25 µM | – | – |
| 0.7 µM | 1.7 µM | 1.2 µM | 2 µM | > 500 µM | – | – | C=CC(=O)Nc1cc(N)nc(Sc2c(OC)nc(N3CCN(C)CC3)nc2OC)n1 | 0.8 µM | 0.9 µM | – | – |
| 20 µM | 17 µM | > 100 µM | 25 µM | > 500 µM | – | – | C=CC(=O)Nc1ccnc(Sc2c(OC)nc(N3CCCC3)nc2OC)n1 | 5 µM | 46.1 µM | – | – |
| – | – | 12.1 µM | – | – | – | – | C=CC(=O)Nc1cc(N)nc(Sc2c(OC)nc(N3CCOCC3)nc2OC)n1 | – | – | – | – |

More lines, now with the values behind:

| Structure (SMILES) | IC50 [2] | IC50 [3] | IC50 (MOLM-13) | IC50 (SK-BR-3 [4]) | IC50 [5] | IC50 [6] | IC50 [8] | IC50 [1] | IC50 (Kasumi 1) | inhibition (SK-BR-3 [7]) | Activity (SK-BR-3 [9]) |
| --- | --- | --- | --- | --- | --- | --- | --- | --- | --- | --- | --- |
| C#CCCCn1c(Cc2cc(OC)c(OC)c(OC)c2Cl)nc2c(N)nc(F)nc21 | 2 µM | 2.5 µM | – | – | – | – | – | 2.9 µM | – | – | – |
| C=CC(=O)Nc1cc(N)nc(Sc2c(OC)nc(N3CCN(C)CC3)nc2OCCOCCOCCOCCO)n1 | 75 µM | 60 µM | 100 µM | 100 µM | > 500 µM | – | – | 50 µM | 76.5 µM | – | – |
| C=C(C)C(=O)Nc1ccnc(Sc2c(C)nc(N3CCN(C)CC3)nc2C)n1 | 30 µM | 50 µM | 45 µM | 40 µM | > 500 µM | – | – | 16.7 µM | 35 µM | – | – |
| C=CC(=O)Nc1cccc(Sc2c(OC)nc(N3CCOCC3)nc2OC)c1 | 15 µM | 20 µM | 27.5 µM | 10 µM | > 500 µM | – | – | 16.5 µM | 46.5 µM | – | – |
| C=CC(=O)Nc1cc(N)nc(Sc2c(OCC)nc(N3CCN(C)CC3)nc2OCC)n1 | 1 µM | 2.5 µM | 4 µM | 1.5 µM | > 500 µM | 1.73 µM | – | 1.1 µM | 0.89 µM | Dose-dependent effect | – |
| O=c1c(O)c(-c2cc(O)c(O)c(O)c2)oc2cc(O)cc(O)c12 [MYRICETIN] | > 100 µM | > 100 µM | – | > 100 µM | – | – | 14.5 µM | – | – | – | – |
| C/C=C/C(=O)Nc1ccnc(Sc2c(C)nc(N3CCN(C)CC3)nc2C)n1 | – | – | 32 µM | – | – | – | – | – | 20 µM | – | – |
| C=C(C)C(=O)Nc1cccc(Sc2c(OC)nc(N3CCN(C)CC3)nc2OC)c1 | – | – | 60 µM | – | – | – | – | – | – | – | – |
| C=CC(=O)Nc1cc(N)nc(Sc2c(OC)nc(N3CCN(CCOCCOCCOCCOC(=O)CCCC[C@@H]4SC[C@@H]5NC(=O)N[C@@H]54)CC3)nc2OC)n1 | – | – | – | – | – | – | – | – | – | – | Active |
| C=CC(=O)Nc1cc(N)nc(Sc2c(OC)nc(N)nc2OC)n1 | 5 µM | 3.5 µM | 4.5 µM | 7.5 µM | > 500 µM | – | – | 3.2 µM | 3.9 µM | – | – |
| C=CC(=O)Nc1cc(N)nc(Sc2c(OC)nc(N3CCN(CCOCCOCCOCCO)CC3)nc2OC)n1 | 2.5 µM | – | 14.3 µM | 10 µM | > 500 µM | – | – | 7.5 µM | 3.8 µM | – | – |
| C=CC(=O)Nc1cccc(Sc2c(OC)nc(N3CCN(C)CC3)nc2OC)c1 | – | – | – | – | – | – | – | – | 7.8 µM | – | – |
| C=CC(=O)Nc1cc(N)nc(Sc2c(OCC)nc(N3CCOCC3)nc2OCC)n1 | – | – | 10.5 µM | – | – | – | – | – | 2.2 µM | – | – |
